Experimental data as given in ChEMBL document CHEMBL3352233, “N-[6-(4-butanoyl-5-methyl-1H-pyrazol-1-yl)pyridazin-3-yl]-5-chloro-1-[2-(4-methylpiperazin-1-yl)-2-oxoethyl]-1H-indole-3-carboxamide (SAR216471), a novel intravenous and oral, reversible, and directly acting P2Y12 antagonist” (J Med Chem, 2014).

Tests used:
[1] = (§1) Metabolic stability in human liver microsomes assessed as compound metabolism after 20 mins incubation in presence of 1 mM NADPH; assay type: ADME; details: liver microsomes, read-out: Drug metabolism
Method in brief: (§2)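 Hepatic microsomal fractions are incubated with compound for 20 min with 1 mM NADPH. Result is reported as % metabolized, i.e. 100 minus % unchanged compound.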

[2] = (§3) Metabolic stability in rat liver microsomes assessed as compound metabolism after 20 mins incubation in presence of 1 mM NADPH; assay type: ADME; details: liver microsomes, read-out: Drug metabolism; method in brief: as §2
[3] = tested on: Rattus norvegicus; assay: Ex vivo inhibition of platelet aggregation in Sprague-Dawley rat at 10 mg/kg, po after 2 hrs; assay type: functional; details: Rattus norvegicus, Sprague-Dawley, po, 2 h
Method in brief: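 Male Sprague−Dawley rats (250−300 g), 6 per batch, are dosed by stomach tube at 10 mL/kg of a 1 mg/mL solution in 5% glucose water containing 5% Cremophor and 3% glycofurol. At 2 h, aortic blood is drawn into 3.8% citrate (1:9) under pentobarbital. PRP is prepared at 300g for 5 min. ADP aggregation is read as the 6-min absorbance AUC and expressed as % inhibition.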

[4] = Solubility in water at pH 4.9; assay type: physicochemical
[5] = molecular target: P2Y purinoceptor 12 (Homo sapiens, UniProt Q9H244); assay: Displacement of [33P]2MeS-ADP from P2Y12 receptor (unknown origin) transfected in CHO cells after 30 mins by scintillation counting analysis; assay type: cell-based
P2Y purinoceptor 12, sequence (Q9H244 whole entry): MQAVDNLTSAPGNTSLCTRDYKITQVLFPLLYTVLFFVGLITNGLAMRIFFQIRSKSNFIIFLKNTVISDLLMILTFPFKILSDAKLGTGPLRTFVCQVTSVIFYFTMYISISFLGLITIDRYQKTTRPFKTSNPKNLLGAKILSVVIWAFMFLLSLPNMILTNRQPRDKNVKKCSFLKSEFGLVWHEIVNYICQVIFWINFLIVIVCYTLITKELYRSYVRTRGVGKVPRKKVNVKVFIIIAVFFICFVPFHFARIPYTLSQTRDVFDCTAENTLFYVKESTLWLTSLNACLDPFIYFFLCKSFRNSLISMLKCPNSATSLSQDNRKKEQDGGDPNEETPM
Method in brief: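 P2Y12-expressing CHO cells (35 × 10³/sample) in PBS with 1 mM EDTA and 0.2% BSA are exposed to compound for 30 min. [³³P]2-MeS-ADP (0.16 nM) is then added for 15 min at 20 °C, in triplicate. Filtration separates free from bound ligand, followed by scintillation counting. Nonspecific binding uses 1 mM unlabeled ADP. IC50 comes from a four-parameter logistic fit with asymptotes fixed at 0 and 100. n = 2.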

[6] = Permeability across human Caco2 cells; assay type: ADME, cell-based; details: for Papp: Caco-2, read-out: permeability
Method in brief: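 Permeation is measured across a Caco2 cell monolayer and reported in 10⁻⁷ cm·s⁻¹.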

[7] = tested on: Rattus norvegicus; assay: Ex vivo inhibition of platelet aggregation in Sprague-Dawley rat at 10 mg/kg, po after 6 hrs; assay type: functional; details: for inhibition in vivo at 10 mg/kg: Rattus norvegicus, Sprague-Dawley, po, 6 h
Method in brief: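 Time-course study in Sprague−Dawley rats after a 10 mg/kg oral dose in glucose/Cremophor/glycofurol vehicle. Aortic citrated blood is sampled at intervals over the hours after dosing. PRP is prepared at 300g for 5 min. ADP-induced aggregation is measured as the 6-min absorbance AUC and reported as % inhibition.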

[8] = Metabolic stability in mouse liver microsomes assessed as compound metabolism after 20 mins incubation in presence of 1 mM NADPH; assay type: ADME; details: read-out: Drug metabolism
Method in brief: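 Compound incubated with mouse hepatic microsomal fractions for 20 min with 1 mM NADPH. Read-out is % metabolism, meaning 100 minus % unchanged compound.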

[9] = tested on: Hepatocyte; assay: Intrinsic metabolic clearance in human hepatocytes measured per 10^6 cells after 24 hrs; assay type: ADME, cell-based
Method in brief: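 Human hepatocytes incubated with compound for 24 h to measure in vitro metabolism. Clearance reported in mL·h⁻¹·(10⁶ hepatocytes)⁻¹.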

[10] = tested on: Hepatocyte; assay: Intrinsic metabolic clearance in human hepatocytes measured assessed as CYP3A4 contribution per 10^6 cells after 24 hrs; assay type: ADME, cell-based
[11] = tested on: Rattus norvegicus; assay: Ex vivo inhibition of platelet aggregation in po dosed Sprague-Dawley rat after 2 hrs; assay type: functional
Method in brief: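 Oral gavage in male Sprague−Dawley rats (250−300 g, 6 per batch), vehicle 5% glucose water with 5% Cremophor and 3% glycofurol. Blood is collected 2 h after dosing from the abdominal aorta into 3.8% citrate under pentobarbital. PRP is prepared at 300g for 5 min. ADP-induced aggregation is quantified as the 6-min absorbance AUC, given as % inhibition.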

[12] = tested on: Rattus norvegicus; assay: Ex vivo inhibition of platelet aggregation in Sprague-Dawley rat at 1 mg/kg, iv after 30 mins; assay type: functional; details: 0.5 h
Method in brief: (§4)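 Male Sprague−Dawley rats (250−300 g) receive compound iv. At 30 min, under pentobarbital anesthesia, blood is taken from the abdominal aorta into 3.8% citrate (1:9). PRP is prepared at 300g for 5 min. ADP-induced aggregation is measured, using the area under the absorbance curve over 6 min, and expressed as % inhibition.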

[13] = tested on: Rattus norvegicus; assay: Ex vivo inhibition of platelet aggregation in Sprague-Dawley rat at 3 mg/kg, iv after 30 mins; assay type: functional; details: 0.5 h; method in brief: as §4
[14] = tested on: Rattus norvegicus; assay: Ex vivo inhibition of platelet aggregation in Sprague-Dawley rat at 10 mg/kg, iv after 30 mins; assay type: functional; details: 0.5 h; method in brief: as §4
[15] = tested on: Rattus norvegicus; assay: Toxicity in rat assessed as damaged organ at 30 mg/kg, po after 7 days; assay type: organism-based; set-up: dose 30 mg/kg, route oral; details: in vivo, 168 h
Method in brief: (§5)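 Rats are dosed daily for 7 days, orally (30 and 100 mg/kg) or iv (3 and 10 mg/kg). Target organs are examined for damage. Plasma AUC(0−24) is compared between day 1 and day 7.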

[16] = tested on: Rattus norvegicus; assay: Toxicity in rat assessed as damaged organ at 100 mg/kg, po after 7 days; assay type: organism-based; set-up: dose 100 mg/kg, route oral; details: in vivo, 168 h; method in brief: as §5
[17] = tested on: Rattus norvegicus; assay: Toxicity in rat assessed as damaged organ at 3 mg/kg, iv after 7 days; assay type: organism-based; set-up: dose 3 mg/kg, route intravenous; details: in vivo, 168 h; method in brief: as §5
[18] = tested on: Rattus norvegicus; assay: Toxicity in rat assessed as damaged organ at 10 mg/kg, iv after 7 days; assay type: organism-based; set-up: dose 10 mg/kg, route intravenous; details: in vivo, 168 h; method in brief: as §5
[19] = tested on: Canis familiaris; assay: Toxicity in conscious telemetered mongrel dog assessed as hemodynamic effect at 100 mg/kg, po after 24 hrs; assay type: organism-based, Canis lupus familiaris; set-up: dose 100 mg/kg, route oral; details: in vivo
[20] = tested on: Canis familiaris; assay: Toxicity in conscious telemetered mongrel dog assessed as electrocardiographic effect at 100 mg/kg, po after 24 hrs; assay type: organism-based, Canis lupus familiaris; set-up: dose 100 mg/kg, route oral; details: in vivo
[21] = tested on: Canis familiaris; assay: Toxicity in conscious telemetered mongrel dog assessed as body temperature at 100 mg/kg, po after 24 hrs; assay type: organism-based, Canis lupus familiaris; set-up: dose 100 mg/kg, route oral; details: in vivo
[22] = Plasma concentration in conscious telemetered mongrel dog at 100 mg/kg, po after 4 hrs; assay type: ADME, organism-based, Canis lupus familiaris; set-up: dose 100 mg/kg, route oral
[23] = tested on: Rattus norvegicus; assay: Ex vivo inhibition of platelet aggregation in Sprague-Dawley rat at 30 mg/kg, po after 2 hrs
[24] = tested on: Rattus norvegicus; assay: Ex vivo inhibition of platelet aggregation in Sprague-Dawley rat at 0.1 mg/kg, iv after 5 mins
[25] = tested on: Rattus norvegicus; assay: Ex vivo inhibition of platelet aggregation in Sprague-Dawley rat at 0.3 mg/kg, iv after 5 mins
[26] = tested on: Rattus norvegicus; assay: Ratio of AUC (0 to 24 hrs) in rat dosed as 7 day repeated administration to AUC (0 to 24 hrs) in rat administered as single dose; details: in vivo
[27] = Solubility in water at final pH; assay type: physicochemical
[28] = tested on: Liver microsome; assay: as §1; assay type: ADME; details: microsomes, 20 min; method in brief: as §2
[29] = tested on: Liver microsome; assay: as §3; assay type: ADME; details: microsomes, 20 min; method in brief: as §2

| SMILES | metabolised at 20 min [1] [%] | metabolised at 20 min [2] [%] | inhibition in vivo at 10 mg/kg [3] [%] | IC50 [5] [nM] | Papp [6] [×10⁻⁶ cm/s] | inhibition in vivo at 10 mg/kg [7] [%] | inhibition in vivo at 1 mg/kg [12] [%] | inhibition in vivo at 3 mg/kg [13] [%] | inhibition in vivo at 10 mg/kg [14] [%] | other results |
| --- | --- | --- | --- | --- | --- | --- | --- | --- | --- | --- |
| CCCC(=O)c1cnn(-c2ccc(NC(=O)c3cn(CC(=O)N4CCN(C)CC4)c4ccc(C)cc34)cc2)c1C.Cl | 39 | 41 | 33 | 31 | 4 | – | – | – | – | solubility [4]: 760 µg/mL |
| CCCC(=O)c1cnn(-c2ccc(NC(=O)c3cn(CC(=O)N4CCN(C)CC4)c4ccc(Cl)cc34)nn2)c1C | 29 | 11 | – | 17 | 0.8 | 74 | 75 | 86 | 92 | metabolised at 20 min [8]: 4%; CLH [9]: 0.085 mL/h; Activity [10]: 43%; ED50 [11]: 2.75 mg/kg; inhibition [11]: Dose-dependent effect; Activity [15]: Non-toxic; Activity [16]: Non-toxic; Activity [17]: Non-toxic; Activity [18]: Non-toxic; Activity [19]: Non-toxic; Activity [20]: Non-toxic; Activity [21]: Non-toxic; concentration at 4 h [22]: 4.2 µM; inhibition in vivo at 30 mg/kg [23]: 85%; inhibition in vivo at 0.1 mg/kg [24]: 37%; inhibition in vivo at 0.3 mg/kg [25]: 63%; Ratio [26]: 1.3 |
| CCCC(=O)c1cnn(-c2ccc(NC(=O)c3cn(CC(=O)N(C)C)c4cc(C)c(C)cc34)cc2)c1C | 59 | 64 | – | 31 | 18.6 | – | – | – | – | solubility [27]: < 10 µg/mL |
| CCCC(=O)c1cnn(-c2ccc(NC(=O)c3cn(CC(=O)N4CCN(C)CC4)c4ccc(Cl)cc34)cc2)c1C | 36 | 14 | 50 | 27 | 1.6 | 51 | 53 | 70 | 86 | – |
| CCCC(=O)c1cnn(-c2ccc(NC(=O)c3cn(CC(=O)N4CCN5CCN(C)C(=O)C5C4)c4ccc(Cl)cc34)cc2)c1C (single isomer, unassigned; 104) | – | – | – | 12 | – | – | – | – | – | Drug metabolism [28]: 47%; Drug metabolism [29]: 7%; inhibition (INH) ([7]; 10 mg/kg): 61%; permeability ([6]; Caco-2): 28 ×10⁻⁷ cm/s |
